Assay results reported in ChEMBL document CHEMBL1140411, “Deoxyuridine triphosphate nucleotidohydrolase as a potential antiparasitic drug target” (J Med Chem, 2005).

Tests used:
[1] = tested on: Trypanosoma brucei rhodesiense; assay: Inhibitory constant against Trypanosoma brucei rhodesiense upon incubation with the compound at 37 degrees C under a 5% CO2 atmosphere for 72 hours; type: functional, organism-based
[2] = tested on: Trypanosoma cruzi; assay: In vitro growth inhibitory activity against Trypanosoma cruzi in rat L-6 cells upon incubation at 37 degrees C in 5% CO2 atmosphere for 4 days; type: functional, organism-based; details: L6, 96 h
Summary of the method: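 L-6 cells seeded at 2000 cells/well in RPMI 1640 with 10% FBS and 2 mM L-glutamine. After 24 h, 5000 T. cruzi Tulahuen C2C4 LacZ trypomastigotes added with serial drug dilutions, then 4 days at 37 °C, 5% CO2. CPRG/Nonidet substrate added and colour read at 540 nm after 2-4 h. IC50 from sigmoidal curve. Twice independently, in duplicate.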

[3] = target: T1, dUTP pyrophosphatase (Plasmodium falciparum 3D7, UniProt Q8II92); assay: Inhibitory constant against Plasmodium falciparum deoxyuridine 5'-triphosphate nucleotidohydrolase expressed in Escherichia coli BL21 (DE3) cells
T1 sequence (Q8II92 whole entry): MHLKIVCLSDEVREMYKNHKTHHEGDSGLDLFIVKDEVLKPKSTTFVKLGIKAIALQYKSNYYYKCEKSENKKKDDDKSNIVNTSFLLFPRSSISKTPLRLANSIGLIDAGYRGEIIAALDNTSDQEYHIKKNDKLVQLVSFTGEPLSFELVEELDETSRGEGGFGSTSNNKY
Summary of the method: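 Recombinant PfdUTPase expressed in E. coli BL21(DE3) and purified by phosphocellulose and gel filtration to ~96% purity. Continuous stopped-flow assay following proton release with cresol red/bicine (50:2000 µM, 573 nm). Mix: 30 nM enzyme, 50 µM dUTP, 5 mM MgCl2, 2.5 mM DTT, 1.25 mg/mL BSA, 100 mM KCl. KMapp from integrated Michaelis-Menten fits, plotted against [I] to give Ki.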

[4] = target: T2, dUTP pyrophosphatase (Leishmania major, UniProt O15826); assay: Inhibitory constant against Leishmania major deoxyuridine 5'-triphosphate nucleotidohydrolase
T2 sequence (O15826 whole entry): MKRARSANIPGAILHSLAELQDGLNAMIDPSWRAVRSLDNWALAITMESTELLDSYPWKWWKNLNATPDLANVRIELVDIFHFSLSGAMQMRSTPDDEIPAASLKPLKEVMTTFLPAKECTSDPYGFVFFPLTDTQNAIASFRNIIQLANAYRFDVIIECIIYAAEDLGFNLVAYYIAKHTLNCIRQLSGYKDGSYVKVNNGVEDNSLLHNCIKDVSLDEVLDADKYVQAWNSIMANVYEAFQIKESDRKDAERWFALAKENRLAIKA

[5] = target: T3, dUTP pyrophosphatase (Plasmodium falciparum 3D7) (UniProt Q8II92); assay: Selectivity index for Plasmodium falciparum deoxyuridine 5'-triphosphate nucleotidohydrolase defined as (Ki Human)/(Ki Plasmodium falciparum)
T3 sequence (whole entry): T1 sequence (Q8II92 whole entry)
Summary of the method: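 Ratio of human dUTPase Ki to P. falciparum dUTPase Ki. Both Ki values came from stopped-flow pH-indicator assays following dUTP hydrolysis, with Ki derived from the dependence of apparent KM on inhibitor concentration.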

[6] = tested on: Plasmodium falciparum; assay: In vitro inhibitory activity against Plasmodium falciparum as [3H]hypoxanthine (50 uL) incorporation at 37C; type: functional, organism-based
[7] = target: T4, Deoxyuridine 5'-triphosphate nucleotidohydrolase, mitochondrial (Homo sapiens, UniProt P33316); assay: Inhibitory constant against human deoxyuridine 5'-triphosphate nucleotidohydrolase expressed in Escherichia coli BL21 (DE3) cells
T4 sequence (P33316 whole entry): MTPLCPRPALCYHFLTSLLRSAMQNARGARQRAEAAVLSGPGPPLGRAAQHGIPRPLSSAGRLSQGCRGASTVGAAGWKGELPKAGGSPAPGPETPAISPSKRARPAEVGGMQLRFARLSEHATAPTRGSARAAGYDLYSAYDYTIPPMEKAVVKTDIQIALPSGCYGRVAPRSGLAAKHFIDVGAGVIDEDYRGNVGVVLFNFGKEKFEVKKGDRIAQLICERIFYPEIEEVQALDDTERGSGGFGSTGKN
Summary of the method: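 Human dUTPase expressed in E. coli BL21(DE3) and purified like the Plasmodium enzyme (phosphocellulose, then gel filtration). dUTP hydrolysis followed continuously by stopped-flow as pH-indicator absorbance (cresol red/bicine, 50:2000 µM, 573 nm). Apparent KM from integrated Michaelis-Menten fits at each inhibitor concentration; Ki from linear KMapp versus [I].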

[8] = tested on: L6; assay: In vitro cytotoxicity aganist rat skeletal myoblasts (L-6 cells) after 72 hours; type: functional, cell-based; details: L6, 72 h
Summary of the method: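 L-6 rat skeletal myoblasts seeded at 4 × 10^4 cells/mL in RPMI 1640 with 10% FBS and 2 mM L-glutamine. After 24 h, medium replaced with a serial drug dilution, then 72 h at 37 °C, 5% CO2. Alamar Blue added for a further 2-4 h. Fluorescence read at ex 536/em 588 nm. Run twice independently, in duplicate.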

[9] = tested on: Leishmania donovani; assay: In vitro growth inhibitory activity against Leishmania donovani amastigotes at 37 degrees C under a 5% CO2 atmosphere for 96 hours; type: functional, organism-based
Summary of the method: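 Mouse peritoneal macrophages in RPMI 1640 with 10% heat-inactivated FBS, infected after 24 h with L. donovani amastigotes at 3:1 (amastigote:macrophage). Free amastigotes washed out at 4 h. Next day, drug-containing medium added for 96 h at 37 °C, 5% CO2. Slides methanol-fixed and Giemsa-stained. Percentage of infected macrophages scored microscopically versus control; IC50 by linear regression. Twice independently, in duplicate.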

Compound | IC50 [1] | IC50 [2] | Ki [3] | Ki [4] | SI [5] | IC50 [6] | Ki [7] | IC50 [8] | IC50 [9]
CC(C)(C)[Si](C)(C)OC1CC(n2ccc(=O)[nH]c2=O)OC1CNC(c1ccccc1)(c1ccccc1)c1ccccc1 (stereo unspecified) | 2.7 µM | 97 µM | 313 µM | > 1000 µM | > 3 | 1.8 µM | > 1000 µM | 7.8 µM | 
CC(C)(C)[Si](C)(C)O[C@H]1C[C@H](n2ccc(=O)[nH]c2=O)O[C@@H]1COP(=O)(Oc1ccccc1)Oc1ccccc1 | 12 µM | 10 µM | 597 µM | 116 µM | > 1.7 | 6 µM | > 1000 µM | > 157 µM | > 17 µM
O=c1ccn(C2CC(F)C(CNC(c3ccccc3)(c3ccccc3)c3ccccc3)O2)c(=O)[nH]1 (stereo unspecified) | 3.6 µM | 47 µM | 12 µM | > 1000 µM | > 83 | 5.3 µM | > 1000 µM | 30 µM | > 63 µM
O=C(NCC1OC(n2ccc(=O)[nH]c2=O)CC1O)c1ccccc1 (stereo unspecified) | 120 µM | > 272 µM | 178 µM | > 1000 µM | 2.6 | > 15 µM | 469 µM | > 272 µM | > 91 µM
CC(=O)OC[C@H]1O[C@@H](n2ccc(=O)[nH]c2=O)C[C@@H]1O | 13 µM | 273 µM | 294 µM | > 1000 µM | > 3 | > 19 µM | > 1000 µM | 64 µM | > 111 µM
CCOP(=O)(OCC)OC[C@H]1O[C@@H](n2ccc(=O)[nH]c2=O)C[C@@H]1O | 37 µM | > 247 µM | 316 µM | > 1000 µM | > 3 | > 14 µM | > 1000 µM | 198 µM | > 82 µM
Cc1ccc(S(=O)(=O)OC[C@H]2O[C@@H](n3ccc(=O)[nH]c3=O)C[C@@H]2O)cc1 | 44 µM | > 236 µM | 142 µM | > 1000 µM | > 7 | > 13 µM | > 1000 µM | > 236 µM | > 79 µM
NS(=O)(=O)NC(=O)OCC1C=CC(n2ccc(=O)[nH]c2=O)O1 (stereo unspecified) | 40 µM | > 270 µM | 82 µM | > 1000 µM | 9.7 | > 150 µM | 799 µM | 262 µM | > 90 µM
O=c1ccn([C@H]2C[C@H](O)[C@@H](COP(=O)(Oc3ccccc3)Oc3ccccc3)O2)c(=O)[nH]1 | 52 µM | > 196 µM | 238 µM | > 1000 µM | 0.6 | > 11 µM | 135 µM | > 196 µM | > 65 µM
CC(C)(C)[Si](C)(C)O[C@H]1C[C@H](n2ccc(=O)[nH]c2=O)O[C@@H]1COC(c1ccccc1)(c1ccccc1)c1ccccc1 | 25 µM | 247 µM | 515 µM | 454 µM | > 1.9 | 1 µM | > 1000 µM | > 154 µM | 17 µM
CC(C)(C)[Si](C)(C)O[C@H]1C[C@H](n2ccc(=O)[nH]c2=O)O[C@@H]1CO | 83 µM | > 263 µM | 648 µM | 114 µM | 0.2 | > 15 µM | 119 µM | > 263 µM | > 88 µM
O=c1ccn(C2CC(O)C(CNP(=O)(Oc3ccccc3)Oc3ccccc3)O2)c(=O)[nH]1 (stereo unspecified) | > 196 µM | > 65 µM | 26 µM | > 1000 µM | > 38 | > 11 µM | > 1000 µM | > 196 µM | > 65 µM
O=c1ccn([C@H]2C[C@H](F)[C@@H](CO)O2)c(=O)[nH]1 | 100 µM | > 130 µM |  |  |  | > 21 µM |  | > 391 µM | > 391 µM
O=c1ccn(C2CC(F)C(COC(c3ccccc3)(c3ccccc3)c3ccccc3)O2)c(=O)[nH]1 (stereo unspecified) | 47 µM | 29 µM | 5 µM | 177 µM | 91 | 2 µM | 457 µM | 35 µM | 
Cc1ccc(S(=O)(=O)NCC2OC(n3ccc(=O)[nH]c3=O)CC2O)cc1 (stereo unspecified) | 102 µM | > 236 µM | > 1000 µM | > 1000 µM |  | > 13 µM | > 1000 µM | > 236 µM | > 79 µM
CC(C)[Si](OC[C@H]1O[C@@H](n2ccc(=O)[nH]c2=O)C[C@@H]1O)(C(C)C)C(C)C | 8 µM | 58 µM | 227 µM | > 1000 µM | > 4 | > 13 µM | > 1000 µM | 25 µM | 
